Measurements reported in ChEMBL document CHEMBL3612019, “Revisiting 1,3,4-Oxadiazol-2-ones: Utilization in the Development of ABHD6 Inhibitors” (Bioorg Med Chem, 2015).
Active and inactive are the calls of the source. No cut-off for these calls is given here.

Experiments:
[1] = biological target: T1, Monoacylglycerol lipase ABHD6 (Homo sapiens) (UniProt Q9BV23); assay: Inhibition of human ABHD6 expressed in HEK293 cells assessed as remaining enzyme activity by measuring reduction in glycerol production from 1-AG hydrolysis at 1 uM pre-incubated for 30 mins before 1-AG substrate addition and measured 90 mins post substrate addition by fluorescence method; format: cell-based
T1 sequence (whole entry): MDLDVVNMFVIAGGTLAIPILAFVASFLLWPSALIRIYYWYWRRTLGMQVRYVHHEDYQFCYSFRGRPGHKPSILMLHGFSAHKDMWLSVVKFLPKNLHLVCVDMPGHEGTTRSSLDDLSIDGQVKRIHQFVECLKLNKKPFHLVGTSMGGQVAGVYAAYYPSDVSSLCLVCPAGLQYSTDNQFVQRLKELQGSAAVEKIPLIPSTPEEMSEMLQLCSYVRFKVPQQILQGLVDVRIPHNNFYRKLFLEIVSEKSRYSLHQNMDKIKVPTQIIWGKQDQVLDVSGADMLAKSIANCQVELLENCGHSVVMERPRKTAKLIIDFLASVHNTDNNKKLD
Method in brief: (§1)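 hABHD6-HEK293 lysates pretreated 30 min with DMSO or inhibitor, then given 1-AG (12.5 µM final). Glycerol release was followed kinetically by fluorescence (emission 590 nm). Blanks without lysate were subtracted. IC50 was taken at the 90 min time point by nonlinear fitting of dose–response curves.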

[2] = biological target: T2, Fatty-acid amide hydrolase 1 (Homo sapiens, UniProt O00519); assay: Inhibition of human FAAH expressed in COS7 cell membranes pre-incubated for 10 mins before [3H]-AEA substrate addition by liquid scintillation counting; design: species or system COS-7
T2 sequence (O00519 whole entry): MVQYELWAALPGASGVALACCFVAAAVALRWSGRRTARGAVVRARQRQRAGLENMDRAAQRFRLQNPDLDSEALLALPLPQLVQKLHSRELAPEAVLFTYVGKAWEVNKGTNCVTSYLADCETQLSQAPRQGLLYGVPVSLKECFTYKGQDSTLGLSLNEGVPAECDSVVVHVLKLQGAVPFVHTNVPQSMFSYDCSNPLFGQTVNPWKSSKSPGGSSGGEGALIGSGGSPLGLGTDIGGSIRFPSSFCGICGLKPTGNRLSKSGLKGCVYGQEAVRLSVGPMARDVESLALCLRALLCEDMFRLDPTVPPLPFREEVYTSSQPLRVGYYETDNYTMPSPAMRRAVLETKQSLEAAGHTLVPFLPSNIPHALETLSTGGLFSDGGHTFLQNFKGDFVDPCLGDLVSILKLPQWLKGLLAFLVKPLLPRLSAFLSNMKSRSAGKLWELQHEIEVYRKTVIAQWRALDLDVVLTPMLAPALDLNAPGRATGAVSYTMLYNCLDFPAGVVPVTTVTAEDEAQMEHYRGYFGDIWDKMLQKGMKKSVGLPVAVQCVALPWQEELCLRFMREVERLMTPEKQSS

Monoglyceride lipase = biological target: T3, Monoglyceride lipase (Homo sapiens, UniProt Q99685); assay: Inhibition of human MAGL expressed in HEK293 cells pre-incubated for 10 mins before 2-AG substrate addition by HPLC method; format: cell-based
T3 sequence (Q99685 whole entry): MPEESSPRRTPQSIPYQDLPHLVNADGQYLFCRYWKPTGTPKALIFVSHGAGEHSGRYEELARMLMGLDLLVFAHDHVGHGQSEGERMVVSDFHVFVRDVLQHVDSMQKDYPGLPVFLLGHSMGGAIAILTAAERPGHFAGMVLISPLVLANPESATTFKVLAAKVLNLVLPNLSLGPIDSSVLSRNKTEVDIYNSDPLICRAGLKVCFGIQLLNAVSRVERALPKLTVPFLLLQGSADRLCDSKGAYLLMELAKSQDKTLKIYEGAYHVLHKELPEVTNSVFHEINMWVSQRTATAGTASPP
Method in brief: (§2)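 Lysates of hMAGL-overexpressing HEK293 cells in 50 mM Tris–HCl pH 7.4 with 1 mM EDTA. After a 10 min preincubation with inhibitor or DMSO, 2-AG was added (final 50 µM) and incubated 10 min at 37 °C. The reaction was stopped and samples centrifuged. Arachidonic acid formation and 2-AG depletion were measured by HPLC. Replicates as for the FAAH assay.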

[3] = biological target: T4, Lysophosphatidylserine lipase ABHD12 (Homo sapiens) (UniProt Q8N2K0); assay: Inhibition of human ABHD12 expressed in HEK293 cells assessed as remaining enzyme activity at 1 uM pre-incubated for 10 mins before 2-AG substrate addition by HPLC method; format: cell-based
T4 sequence (whole entry): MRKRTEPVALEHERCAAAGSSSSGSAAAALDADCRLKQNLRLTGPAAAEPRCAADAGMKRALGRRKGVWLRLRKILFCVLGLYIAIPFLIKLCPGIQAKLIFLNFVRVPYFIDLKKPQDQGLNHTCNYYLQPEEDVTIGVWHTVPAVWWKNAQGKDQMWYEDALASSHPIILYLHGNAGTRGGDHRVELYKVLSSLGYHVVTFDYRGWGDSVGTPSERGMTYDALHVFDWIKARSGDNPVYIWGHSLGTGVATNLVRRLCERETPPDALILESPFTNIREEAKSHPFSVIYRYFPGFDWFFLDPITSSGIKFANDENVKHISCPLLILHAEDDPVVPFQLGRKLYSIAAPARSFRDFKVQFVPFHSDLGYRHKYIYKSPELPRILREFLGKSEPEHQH

[4] = biological target: T5, Fatty-acid amide hydrolase 1 (Homo sapiens) (UniProt O00519); assay: Inhibition of human FAAH expressed in COS7 cell membranes at 10 uM pre-incubated for 10 mins before [3H]-AEA substrate addition by liquid scintillation counting; conditions: COS-7
T5 sequence (whole entry): T2 sequence (O00519 whole entry)

[5] = biological target: T6, Monoglyceride lipase (Homo sapiens) (UniProt Q99685); assay: Inhibition of human MAGL expressed in HEK293 cells at 10 uM pre-incubated for 10 mins before 2-AG substrate addition by HPLC method; format: cell-based; method in brief: as §2
T6 sequence (whole entry): T3 sequence (Q99685 whole entry)

[6] = biological target: T7, Monoacylglycerol lipase ABHD6 (Homo sapiens, UniProt Q9BV23); assay: Inhibition of human ABHD6 expressed in HEK293 cells at 1 uM pre-incubated for 10 mins before 2-AG substrate addition followed by rapid 40 fold compound dilution measured after 90 mins by HPLC method; format: cell-based
T7 sequence (Q9BV23 whole entry): T1 sequence (whole entry)

[7] = biological target: T7, Monoacylglycerol lipase ABHD6; assay: Inhibition of human ABHD6 expressed in HEK293 cells at 1 uM pre-incubated for 10 mins before 2-AG substrate addition followed by rapid 40 fold compound dilution measured after 60 mins by HPLC method; format: cell-based
[8] = biological target: T7, Monoacylglycerol lipase ABHD6; assay: Inhibition of human ABHD6 expressed in HEK293 cells at 1 uM pre-incubated for 10 mins before 2-AG substrate addition followed by rapid 40 fold compound dilution measured after 10 mins by HPLC method; format: cell-based
[9] = biological target: T7, Monoacylglycerol lipase ABHD6; assay: Inhibition of human ABHD6 expressed in HEK293 cells assessed as reduction in glycerol production from 1-AG hydrolysis pre-incubated for 30 mins before 1-AG substrate addition and measured 90 mins post substrate addition by fluorescence method; format: cell-based; method in brief: as §1
[10] = biological target: T7, Monoacylglycerol lipase ABHD6; assay: Inhibition of human ABHD6 expressed in HEK293 cells at 1 uM pre-incubated for 10 mins before 2-AG substrate addition followed by rapid 40 fold compound dilution measured after 30 mins by HPLC method; format: cell-based
[11] = biological target: Cannabinoid receptor 1 (Rattus norvegicus) (UniProt P20272); conditions: Cerebellum, Membrane, 1 uM
Cannabinoid receptor 1 (Rattus norvegicus), sequence (P20272 whole entry): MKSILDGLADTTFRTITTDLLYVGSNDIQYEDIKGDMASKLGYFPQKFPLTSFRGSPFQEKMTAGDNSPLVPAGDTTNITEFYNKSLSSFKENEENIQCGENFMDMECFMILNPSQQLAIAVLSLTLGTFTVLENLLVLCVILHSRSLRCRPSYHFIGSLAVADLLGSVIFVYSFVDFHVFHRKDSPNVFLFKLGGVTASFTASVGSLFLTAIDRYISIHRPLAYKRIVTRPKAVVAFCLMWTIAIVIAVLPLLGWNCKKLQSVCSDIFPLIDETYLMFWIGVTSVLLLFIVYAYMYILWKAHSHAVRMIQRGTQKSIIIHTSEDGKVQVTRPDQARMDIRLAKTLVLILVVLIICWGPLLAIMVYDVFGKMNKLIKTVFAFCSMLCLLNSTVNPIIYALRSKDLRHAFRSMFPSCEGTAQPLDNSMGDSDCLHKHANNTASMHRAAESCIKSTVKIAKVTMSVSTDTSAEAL

| inhibition [1] | Activity [1] [%] | inhibition [3] | inhibition [4] | inhibition [5] | SMILES | further results |
| --- | --- | --- | --- | --- | --- | --- |
|  | 88 | inactive |  |  | COc1nn(Cc2ccc(NC(=O)c3ccccc3)cc2)c(=O)o1 | IC50 ([2]; read-out: IC50): 620 nM; IC50 ([2]; read-out: pIC50 (converted)): 617 nM; IC50 (Monoglyceride lipase; read-out: IC50): 560 nM |
| inactive |  | inactive | 10% | 15% | CCOc1nn(Cc2cccc(N)c2)c(=O)o1 |  |
| inactive |  | inactive | inactive | 25% | COc1nn(Cc2ccc(C#N)cc2)c(=O)o1 |  |
|  | 65 | inactive | 7% | 32% | COc1nn(Cc2cccc([N+](=O)[O-])c2)c(=O)o1 |  |
|  | 70 |  |  |  | COc1nn(Cc2cccc(Oc3ccccc3)c2)c(=O)o1 |  |
|  | 60 |  |  | inactive | COc1nn(Cc2ccccc2Oc2ccccc2)c(=O)o1 |  |
| inactive |  |  |  |  | COc1nn(Cc2ccc(CC(C)C)cc2)c(=O)o1 |  |
|  | 61 |  | inactive | inactive | COc1nn(Cc2ccccc2)c(=O)o1 |  |
|  | 57 | inactive | 36% | 43% | COc1nn(Cc2ccccc2[N+](=O)[O-])c(=O)o1 |  |
| inactive |  | inactive | 8% | 4% | COc1nn(Cc2ccccc2N)c(=O)o1 |  |
| inactive |  | inactive | inactive | 12% | COc1nn(Cc2cccc(NC(C)=O)c2)c(=O)o1 |  |
|  | 63 | inactive | inactive | 23% | COc1nn(Cc2cccc(C#N)c2)c(=O)o1 |  |
| inactive |  | inactive | 11% | 3% | COc1nn(Cc2ccccc2NC(C)=O)c(=O)o1 |  |
| inactive |  | inactive | 18% | 36% | COc1nn(Cc2ccc([N+](=O)[O-])cc2)c(=O)o1 |  |
| inactive |  | inactive | inactive | inactive | COc1nn(Cc2ccccc2NC(=O)c2ccccc2)c(=O)o1 |  |
| inactive |  |  |  |  | COc1nn(Cc2cccc(-c3ccccc3)c2)c(=O)o1 |  |
| inactive |  |  |  |  | COc1nn(Cc2ccc(-c3ccccc3)cc2)c(=O)o1 |  |
| inactive |  | inactive | 23% | 8% | COc1nn(Cc2ccccc2-c2ccccc2)c(=O)o1 |  |

The next lines start with the compound.

| SMILES | inhibition [1] | Activity [1] [%] | inhibition [3] | inhibition [4] | inhibition [5] | further results |
| --- | --- | --- | --- | --- | --- | --- |
| COc1nn([C@@H](C)c2ccc(CC(C)C)cc2)c(=O)o1 | inactive |  |  |  |  |  |
| COc1nn(Cc2ccc(N)cc2)c(=O)o1 | inactive |  | inactive | 34% | 23% |  |
| COc1nn(Cc2cccc(Cl)c2)c(=O)o1 |  | 52 | inactive | 37% | 43% |  |
| COc1nn(Cc2ccc(OCc3ccccc3)cc2)c(=O)o1 | inactive |  | inactive |  |  | IC50 ([2]; read-out: IC50): 410 nM; IC50 ([2]; read-out: pIC50 (converted)): 407 nM; IC50 (Monoglyceride lipase; read-out: IC50): 520 nM |
| COc1nn(Cc2cccc(NC(=O)c3ccccc3)c2)c(=O)o1 |  | 79 | inactive | inactive | 48% |  |
| COc1nn(Cc2ccc3ccccc3c2)c(=O)o1 | inactive |  | inactive |  | inactive | IC50 ([2]; read-out: IC50): 3980 nM; IC50 ([2]; read-out: pIC50 (converted)): 3980 nM |
| COc1nn(Cc2ccc(Oc3ccccc3)cc2)c(=O)o1 |  | 77 |  |  |  | pIC50 (Monoglyceride lipase; hek293): 6.4 |
| CN(C(=O)Oc1nsnc1N1CCOCC1)C1CCCCCCC1 |  |  |  | 18% | inactive | IC50 [6]: 93.3 nM; IC50 [7]: 87.1 nM; IC50 [8]: 91.2 nM; pIC50 ([9]; hek293): 7.36; IC50 [10]: 87.1 nM |
| COc1nn(Cc2cccc3ccccc23)c(=O)o1 |  | 64 | inactive | 35% | 11% |  |
| Cc1c(C(=O)NN2CCCCC2)nn(-c2ccc(Cl)cc2Cl)c1-c1ccc(I)cc1 |  |  |  |  |  | inhibition [11]: 38% |
| O=C(N1CCC(=C2c3ccc(Cl)cc3CCc3cccnc32)CC1)n1cncn1 |  |  |  |  |  | IC50 ([2]; cos-7, read-out: IC50): 7240 nM; IC50 (Monoglyceride lipase; hek293, read-out: IC50): 46 nM; IC50 ([9]; hek293): 1780 nM |
| COc1nn(Cc2cccc(OCc3ccccc3)c2)c(=O)o1 |  | 53 | inactive |  |  | IC50 ([2]; read-out: IC50): 1510 nM; IC50 ([2]; read-out: pIC50 (converted)): 1510 nM; IC50 (Monoglyceride lipase; read-out: IC50): 3230 nM |
| COC(=O)c1cccc(Cn2nc(OC)oc2=O)c1 |  |  | inactive | 20% | 7% | IC50 [9]: 450 nM |
| COc1nn(Cc2cccc(C(F)(F)F)c2)c(=O)o1 |  |  | inactive | 12% | 48% | IC50 [9]: 870 nM |
| COc1cccc(Cn2nc(OC)oc2=O)c1 |  | 70 | inactive | inactive | 6% |  |
| COc1nn(Cc2ccc(NC(C)=O)cc2)c(=O)o1 | inactive |  | inactive | 37% | 16% |  |
| COC(=O)c1ccc(Cn2nc(OC)oc2=O)cc1 | inactive |  | inactive |  | 15% | IC50 ([2]; read-out: IC50): 6760 nM; IC50 ([2]; read-out: pIC50 (converted)): 6760 nM |
| O=c1oc(Oc2ccccc2)nn1Cc1cccc([N+](=O)[O-])c1 |  |  | inactive | 38% |  | IC50 (Monoglyceride lipase; read-out: IC50): 3310 nM; IC50 (Monoglyceride lipase; read-out: pIC50 (converted)): 3240 nM; IC50 [9]: 130 nM |
